Assay results reported in ChEMBL document CHEMBL1123176, “Synthesis and antitumor activity of cyclophosphamide analogues. 4. Preparation, kinetic studies, and anticancer screening of "phenylketophosphamide" and similar compounds related to the cyclophosphamide metabolite aldophosphamide” (1986).

Columns and labels:
Mus musculus [1] = assay: Number of survivors on day 60 at a dose of 400 mg/kg; 0/7; assay type: functional
How it was run: (§1)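 Male BDF1 mice, 6 weeks old, implanted ip with 1 × 10^5 L1210 lymphoid leukemia cells on day 0. Dosing was a single ip dose on day 2 in 10% Me2SO, except where noted: x7 schedules given ip on days 2 through 8; some arms given po; some arms in saline vehicle. Read-outs were % increased life span and survivors on day 60; some runs were duplicated.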

Mus musculus [2] = assay: Increased life span against L1210 lymphoid leukemia cells in male BDF1 mice at a dose of 100 mg/kg; assay type: functional; conditions: for ILS at 100 mg/kg: Mus musculus, BDF1, L1210, dose 100 mg/kg; how it was run: as §1
Mus musculus [3] = assay: Increased life span against L1210 lymphoid leukemia cells in male BDF1 mice at a dose of 200 mg/kg; assay type: functional; conditions: for ILS at 200 mg/kg: Mus musculus, BDF1, L1210; how it was run: as §1
Mus musculus [4] = assay: Number of survivors on day 60 at a dose of 200 mg/kg; 0/7; assay type: functional; how it was run: as §1
Mus musculus [5] = assay: Number of survivors on day 60 at a dose of 100 mg/kg; 0/7; assay type: functional; how it was run: as §1
Mus musculus [6] = assay: Increased life span against L1210 lymphoid leukemia cells in male BDF1 mice at a dose of 400 mg/kg; assay type: functional; conditions: for ILS at 400 mg/kg: Mus musculus, BDF1, L1210; how it was run: as §1
Mus musculus [7] = assay: Number of survivors on the toxicity day (day = 15) at a dose of 125 x1 mg/kg; 6/6; assay type: functional
Mus musculus [8] = assay: Number of survivors on day 60 at a dose of 400 mg/kg; 5/7; assay type: functional; how it was run: as §1
Mus musculus [9] = assay: Number of survivors on the toxicity day (day = 15) at a dose of 250x1 mg/kg; 6/6; assay type: functional
Mus musculus [10] = assay: Compound was ested for antitumor activity against Lewis lung carcinoma cells implanted in female CD2F1 mice at a dose of 62.5x1 mg/kg; assay type: functional
Mus musculus [11] = assay: Compound was ested for antitumor activity against Lewis lung carcinoma cells implanted in female CD2F1 mice at a dose of 500x1 mg/kg; assay type: functional
Mus musculus [12] = assay: Number of survivors on day 60 at a dose of 50 mg/kg; 0/7; assay type: functional; how it was run: as §1
Mus musculus [13] = assay: Number of survivors on the toxicity day (day = 15) at a dose of 62.5x1 mg/kg; 6/6; assay type: functional
Mus musculus [14] = assay: Compound was ested for antitumor activity against Lewis lung carcinoma cells implanted in female CD2F1 mice at a dose of 125 x1 mg/kg; assay type: functional
Mus musculus [15] = assay: Compound was ested for antitumor activity against Lewis lung carcinoma cells implanted in female CD2F1 mice at a dose of 250x1 mg/kg; assay type: functional
Mus musculus [16] = assay: Number of survivors on the toxicity day (day = 15) at a dose of 500x1 mg/kg; 5/6; assay type: functional
Mus musculus [17] = assay: Number of survivors on day 60 at a dose of 200 mg/kg; 1/7; assay type: functional; how it was run: as §1
Mus musculus [18] = assay: Increased life span against L1210 lymphoid leukemia cells in male BDF1 mice at a dose of 50 mg/kg; assay type: functional; how it was run: as §1
Mus musculus [19] = assay: Number of survivors on the toxicity day (day = 15) at a dose of 100x1 mg/kg; assay type: functional
Mus musculus [20] = assay: Increased life span against L1210 lymphoid leukemia cells in male BDF1 mice at a dose of 30 mg/kg; assay type: functional; how it was run: as §1
Mus musculus [21] = assay: Compound was ested for antitumor activity against Lewis lung carcinoma cells implanted in female CD2F1 mice at a dose of 200x2 mg/kg; T=Toxic doxe; assay type: functional, organism-based
Mus musculus [22] = assay: Number of survivors on the toxicity day (day = 5) at a dose of 50x1 mg/kg; 6/6; assay type: functional
Mus musculus [23] = assay: Number of survivors on the toxicity day (day = 5) at a dose of 100x1 mg/kg; 6/6; assay type: functional
Mus musculus [24] = assay: Number of survivors on the toxicity day (day = 5) at a dose of 200x1 mg/kg; 6/6; assay type: functional
Mus musculus [25] = assay: Number of survivors on day 60 at a dose of 7.5 mg/kg; 0/7; assay type: functional; how it was run: as §1
Mus musculus [26] = assay: Number of survivors on the toxicity day (day = 21) at a dose of 100x1 mg/kg; 5/7; assay type: functional
Mus musculus [27] = assay: Number of survivors on the toxicity day (day = 5) at a dose of 400x1 mg/kg; 5/6; assay type: functional
Mus musculus [28] = assay: Compound was ested for antitumor activity against Lewis lung carcinoma cells implanted in female CD2F1 mice at a dose of 50x2 mg/kg; assay type: functional
Mus musculus [29] = assay: Compound was ested for antitumor activity against Lewis lung carcinoma cells implanted in male CD2F1 mice at a dose of 400x2 mg/kg; Toxic doxe; assay type: functional, organism-based
Mus musculus [30] = assay: Compound was ested for antitumor activity against Lewis lung carcinoma cells implanted in CD2F1 female mice at a dose of 25x2 mg/kg; assay type: functional
Mus musculus [31] = assay: Increased life span against L1210 lymphoid leukemia cells in male BDF1 mice at a dose of 10x7 mg/kg; assay type: functional; how it was run: as §1
Mus musculus [32] = assay: Increased life span against L1210 lymphoid leukemia cells in male BDF1 mice at a dose of 15 mg/kg; assay type: functional; how it was run: as §1
Mus musculus [33] = assay: Increased life span against L1210 lymphoid leukemia cells in male BDF1 mice at a dose of 25 mg/kg; assay type: functional; how it was run: as §1
Mus musculus [34] = assay: Increased life span against L1210 lymphoid leukemia cells in male BDF1 mice at a dose of 20x7 mg/kg; assay type: functional; how it was run: as §1
Mus musculus [35] = assay: Number of survivors on the toxicity day (day = 5) at a dose of 25x1 mg/kg; 5/6; assay type: functional
Mus musculus [36] = assay: Compound was ested for antitumor activity against Lewis lung carcinoma cells implanted in female CD2F1 mice at a dose of 100x2 mg/kg; assay type: functional
Mus musculus [37] = assay: Compound was ested for antitumor activity against Lewis lung carcinoma cells implanted in male C57BL mice at a dose of 100 mg/kg; assay type: functional
Mus musculus [38] = assay: Number of survivors on day 60 at a dose of 25 mg/kg; 0/7; assay type: functional; how it was run: as §1
Mus musculus [39] = assay: Compound was ested for antitumor activity against Lewis lung carcinoma cells implanted in male CD2F1 mice at a dose of 100x2 mg/kg; assay type: functional
Mus musculus [40] = assay: Number of survivors on the toxicity day (day = 5) at a dose of 200x1 mg/kg; 5/6; assay type: functional
Mus musculus [41] = assay: Increased life span against L1210 lymphoid leukemia cells in male BDF1 mice at a dose of 7.5 mg/kg; assay type: functional; how it was run: as §1
Mus musculus [42] = assay: Number of survivors on day 60 at a dose of 5 x 7 ip administration day 2 through day; assay type: functional; how it was run: as §1
Mus musculus [43] = assay: Compound was ested for antitumor activity against Lewis lung carcinoma cells implanted in male CD2F1 mice at a dose of 200x2 mg/kg; assay type: functional
Mus musculus [44] = assay: Increased life span against L1210 lymphoid leukemia cells in male BDF1 mice at a dose of 5x7 mg/kg; assay type: functional; how it was run: as §1
Mus musculus [45] = assay: Compound was ested for antitumor activity against Lewis lung carcinoma cells implanted in male CD2F1 mice at a dose of 5x6 mg/kg; assay type: functional
Mus musculus [46] = assay: Number of survivors on day 60 at a dose of 400 mg/kg; 7/7; assay type: functional; how it was run: as §1

O=C(CCOP(=O)(NCCCl)N(CCCl)CCCl)c1ccccc1 (stereo unspecified)
Survivors (Mus musculus [1]): 0
ILS at 100 mg/kg (Mus musculus [2]): 29.9%
ILS at 200 mg/kg (Mus musculus [3]): 60.6%
Survivors (Mus musculus [4]): 0
Survivors (Mus musculus [5]): 0
ILS at 400 mg/kg (Mus musculus [6]): -19.7%

O=C(CCOP(=O)(NCCCl)NCCCl)c1ccccc1
Survivors (Mus musculus [7]): 6
ILS at 100 mg/kg (Mus musculus [2]): 51.7%
Survivors (Mus musculus [8]): 5
Survivors (Mus musculus [9]): 6
Survivors (Mus musculus [5]): 0
T/C (Mus musculus [10]): 117%
T/C (Mus musculus [11]): 291%
ILS at 400 mg/kg (Mus musculus [6]): > 443%
Survivors (Mus musculus [12]): 0
Survivors (Mus musculus [13]): 6
T/C (Mus musculus [14]): 138%
T/C (Mus musculus [15]): 165%
Survivors (Mus musculus [16]): 5
Survivors (Mus musculus [17]): 1
ILS at 50 mg/kg (Mus musculus [18]): 20.2%

O=P1(N(CCCl)CCCl)NCCCO1 (stereo unspecified) [CYCLOPHOSPHAMIDE ANHYDROUS]
ILS at 100 mg/kg (Mus musculus [2]): 59.6%
ILS (Mus musculus [2]; dose 100 mg/kg): 52.9%
ILS at 200 mg/kg (Mus musculus [3]): > 423%
Survivors (Mus musculus [5]): 0
Survivors (Mus musculus [19]): 7

NP(=O)(OCCC(=O)c1ccccc1)N(CCCl)CCCl (stereo unspecified)
ILS at 30 mg/kg (Mus musculus [20]): 35.1%
T/C (Mus musculus [21]): Toxic
ILS at 100 mg/kg (Mus musculus [2]): -34%
Survivors (Mus musculus [22]): 6
Survivors (Mus musculus [23]): 6
Survivors (Mus musculus [24]): 6
Survivors (Mus musculus [25]): 0
Survivors (Mus musculus [26]): 5
Survivors (Mus musculus [27]): 5
T/C (Mus musculus [28]): 223%
T/C (Mus musculus [29]): Toxic
T/C (Mus musculus [30]): 163%
ILS (Mus musculus [31]): 29.7
ILS at 15 mg/kg (Mus musculus [32]): 16.3%
Survivors (Mus musculus [12]): 0
ILS at 25 mg/kg (Mus musculus [33]): 22.9%
ILS (Mus musculus [34]): 58.8
Survivors (Mus musculus [35]): 5
T/C (Mus musculus [36]): 92%
T/C (Mus musculus [37]): 63%
Survivors (Mus musculus [38]): 0
T/C (Mus musculus [39]): 221%
Survivors (Mus musculus [40]): 5
ILS at 7.5 mg/kg (Mus musculus [41]): 10.7%
Survivors (Mus musculus [42]): 0
T/C (Mus musculus [43]): 89%
ILS (Mus musculus [44]): 20.6
ILS at 50 mg/kg (Mus musculus [18]): 43.9%
T/C (Mus musculus [45]): 106%

O=P1(NCCCl)OCCCN1CCCl (stereo unspecified) [IFOSFAMIDE]
ILS (Mus musculus [3]): 99.8
Survivors (Mus musculus [4]): 0
Survivors (Mus musculus [5]): 0
ILS (Mus musculus [6]): >617
Survivors (Mus musculus [12]): 0
Survivors (Mus musculus [46]): 7
